Active and inactive are the calls of the source. The rule behind the calls is not given here.
Columns and labels:
Type in all cases: cell-based
[1] = molecular target: 4-trimethylaminobutyraldehyde dehydrogenase (Homo sapiens) (UniProt P49189); experiment: Inhibition of ALDH9A1 in human HEK293 cells at 250 nM in presence of ABP MT16-205 by Competitive pulldown based immunoblotting analysis
Procedure, shortened: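 Lysates AzTB-clicked, streptavidin bead pulldown (2 h RT), boiled elution, SDS-PAGE. Target detected by immunoblot: 3% BSA/TBS-T block, primary antibody 1.5 h RT or overnight at 4 °C, HRP secondary, chemiluminescence.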

[2] = molecular target: Ubiquitin carboxyl-terminal hydrolase isozyme L1 (Homo sapiens) (UniProt P09936); experiment: Binding affinity to UCHL1 in human HEK293 cells at 130 to 500 nM in presence of ABP MT16-205 by LFQ-NanoLC-MS/MS analysis; conditions: dose 130-500 nM, DDE = dose-dependent effect
Procedure, shortened: (§1)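 Competition format: HEK293 cells pre-treated 1 h with competitor or DMSO, then exposed to ABP MT16-205. Lysis in PBS/Triton/SDS buffer, AzRB click ligation, NeutrAvidin pulldown, on-bead TCEP/chloroacetamide treatment and overnight tryptic digestion. Label-free LC-MS/MS; two-sample t-test versus control (n=3, permutation FDR 0.01, S0=1).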

[3] = molecular target: T1, Aldehyde dehydrogenase, mitochondrial (Homo sapiens) (UniProt P05091); experiment: Binding affinity to ALDH2 in human HEK293 cells at 130 to 500 nM in presence of ABP MT16-205 by LFQ-NanoLC-MS/MS analysis; conditions: dose 130-500 nM, DDE = dose-dependent effect; procedure, shortened: as §1
T1 sequence (whole entry): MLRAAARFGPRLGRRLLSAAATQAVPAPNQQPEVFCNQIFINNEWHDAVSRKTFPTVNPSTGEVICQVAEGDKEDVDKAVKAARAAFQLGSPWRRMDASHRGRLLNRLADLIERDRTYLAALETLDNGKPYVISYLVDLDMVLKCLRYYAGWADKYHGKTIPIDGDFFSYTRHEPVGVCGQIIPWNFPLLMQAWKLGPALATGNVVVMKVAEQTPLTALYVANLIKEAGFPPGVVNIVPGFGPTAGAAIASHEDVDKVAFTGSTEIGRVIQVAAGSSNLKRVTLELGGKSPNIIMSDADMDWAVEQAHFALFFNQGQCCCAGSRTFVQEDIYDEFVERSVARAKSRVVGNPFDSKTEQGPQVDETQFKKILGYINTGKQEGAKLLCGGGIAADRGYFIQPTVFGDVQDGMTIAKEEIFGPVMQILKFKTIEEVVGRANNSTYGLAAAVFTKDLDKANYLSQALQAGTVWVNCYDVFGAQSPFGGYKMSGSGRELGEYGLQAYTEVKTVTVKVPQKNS

[4] = molecular target: T2, Glutamine amidotransferase-like class 1 domain-containing protein 3, mitochondrial (Homo sapiens) (UniProt P0DPI2); experiment: Binding affinity to GATD3A in human HEK293 cells at 130 to 500 nM in presence of ABP MT16-205 by LFQ-NanoLC-MS/MS analysis; conditions: dose 130-500 nM, DDE = dose-dependent effect; procedure, shortened: as §1
T2 sequence (whole entry): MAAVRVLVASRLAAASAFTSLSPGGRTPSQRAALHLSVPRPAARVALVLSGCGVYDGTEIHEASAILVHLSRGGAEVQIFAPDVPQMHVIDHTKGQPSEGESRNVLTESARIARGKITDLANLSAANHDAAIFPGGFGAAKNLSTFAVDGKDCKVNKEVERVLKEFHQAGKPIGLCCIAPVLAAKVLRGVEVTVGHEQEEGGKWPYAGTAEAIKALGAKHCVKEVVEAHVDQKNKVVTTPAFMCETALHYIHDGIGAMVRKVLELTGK

[5] = molecular target: Ubiquitin carboxyl-terminal hydrolase isozyme L1 (Homo sapiens) (UniProt P09936); experiment: Binding affinity to UCHL1 in human HEK293 cells at 31 nM by TAMRA labelled pulldown based In-gel fluorescence analysis
Procedure, shortened: (§2)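 HEK293 cells treated with ABP; lysate (150 µg) CuAAC-ligated to AzTB, precipitated, resuspended. 100 µg incubated with streptavidin magnetic beads 2 h RT, washed with 0.2% SDS/PBS, eluted by boiling 10 min at 95 °C. Eluates run on SDS-PAGE and read by TAMRA in-gel fluorescence or by immunoblot on nitrocellulose with HRP chemiluminescence.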

[6] = molecular target: Ubiquitin carboxyl-terminal hydrolase isozyme L1 (Homo sapiens) (UniProt P09936); experiment: Binding affinity to UCHL1 in human HEK293 cells at 31 nM by TAMRA labelled pulldown based immunoblotting analysis; procedure, shortened: as §2
[7] = molecular target: Ubiquitin carboxyl-terminal hydrolase isozyme L1 (Homo sapiens) (UniProt P09936); experiment: Binding affinity to UCHL1 in human HEK293 cells assessed as fold change at 130 nM incubated for 3 to 6 hrs by LFQ-chemical proteomics analysis; conditions: time 3-6 hrs
Procedure, shortened: (§3)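 HEK293 cells exposed to alkyne ABP or DMSO for 3, 6 or 18 h, washed, lysed in PBS/1% Triton X-100/0.1% SDS. Lysates (400 µg, biological triplicates) CuAAC-ligated to AzRB (100 µM, CuSO4 1 mM, TCEP 1 mM, TBTA 100 µM, 1 h RT). NeutrAvidin enrichment, on-bead TCEP/CAA reduction-alkylation, overnight trypsin digest at 37 °C, LC-MS/MS label-free quantification. Two-sample t-test against DMSO (n=3, permutation FDR 0.01, S0=1).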

[8] = molecular target: Aldehyde dehydrogenase family 3 member A2 (Homo sapiens) (UniProt P51648); experiment: Binding affinity to ALDH3A2 in human HEK293 cells assessed as fold change at 130 nM incubated for 3 to 6 hrs by LFQ-chemical proteomics analysis; conditions: time 3-6 hrs; procedure, shortened: as §3
[9] = molecular target: Ubiquitin carboxyl-terminal hydrolase isozyme L1 (Homo sapiens) (UniProt P09936); experiment: Binding affinity to UCHL1 in human HEK293 cells assessed as fold change at 30 nM incubated for 3 to 18 hrs by LFQ-chemical proteomics analysis; conditions: time 3-18 hrs; procedure, shortened: as §3
[10] = test system: HEK293; experiment: Binding affinity to ALDH in human HEK293 cells assessed as fold change at 30 nM incubated for 3 to 18 hrs by LFQ-chemical proteomics analysis; conditions: time 3-18 hrs; procedure, shortened: as §3

Chain of Ubiquitin carboxyl-terminal hydrolase isozyme L1 (Homo sapiens) (P09936 whole entry, looked up): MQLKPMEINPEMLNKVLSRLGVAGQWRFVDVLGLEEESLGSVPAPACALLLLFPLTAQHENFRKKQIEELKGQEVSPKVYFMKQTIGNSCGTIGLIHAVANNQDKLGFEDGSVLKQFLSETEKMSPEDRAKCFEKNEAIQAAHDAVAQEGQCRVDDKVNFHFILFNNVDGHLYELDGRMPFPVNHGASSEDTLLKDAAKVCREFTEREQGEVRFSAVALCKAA
Chain of Aldehyde dehydrogenase family 3 member A2 (Homo sapiens) (P51648 whole entry): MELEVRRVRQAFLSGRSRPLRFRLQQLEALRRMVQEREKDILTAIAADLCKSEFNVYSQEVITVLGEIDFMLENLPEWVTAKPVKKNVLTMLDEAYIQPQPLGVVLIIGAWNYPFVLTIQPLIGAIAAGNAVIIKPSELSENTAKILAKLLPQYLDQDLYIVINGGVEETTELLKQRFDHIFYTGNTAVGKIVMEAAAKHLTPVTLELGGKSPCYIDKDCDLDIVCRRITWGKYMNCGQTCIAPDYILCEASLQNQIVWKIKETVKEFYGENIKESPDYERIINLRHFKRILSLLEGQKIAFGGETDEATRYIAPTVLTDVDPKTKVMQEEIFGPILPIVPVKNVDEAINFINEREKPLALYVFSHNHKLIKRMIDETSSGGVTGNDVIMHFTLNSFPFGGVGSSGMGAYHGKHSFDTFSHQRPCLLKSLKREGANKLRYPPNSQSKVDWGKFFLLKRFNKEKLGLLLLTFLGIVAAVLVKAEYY
Chain of 4-trimethylaminobutyraldehyde dehydrogenase (Homo sapiens) (P49189 whole entry): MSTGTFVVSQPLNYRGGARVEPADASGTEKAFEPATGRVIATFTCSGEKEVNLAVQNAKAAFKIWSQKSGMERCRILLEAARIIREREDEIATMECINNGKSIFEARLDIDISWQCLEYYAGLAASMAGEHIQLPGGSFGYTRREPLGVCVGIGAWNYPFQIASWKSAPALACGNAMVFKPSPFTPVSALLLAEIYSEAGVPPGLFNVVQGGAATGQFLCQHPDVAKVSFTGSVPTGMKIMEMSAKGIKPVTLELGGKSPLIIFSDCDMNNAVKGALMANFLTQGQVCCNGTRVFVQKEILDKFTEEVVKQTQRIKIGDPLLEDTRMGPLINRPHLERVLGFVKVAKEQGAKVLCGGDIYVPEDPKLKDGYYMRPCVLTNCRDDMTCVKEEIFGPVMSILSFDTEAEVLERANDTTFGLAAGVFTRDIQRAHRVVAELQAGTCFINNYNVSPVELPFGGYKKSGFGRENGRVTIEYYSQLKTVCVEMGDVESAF

## N#CN1CC[C@H](C(=O)Nc2ncc(-c3ccccc3)s2)C1
[1]
  inhibition: Active
[2]
  Activity: Dde
[3]
  Activity: Dde
[4]
  Activity: Dde

## C#Cc1ccc(-c2cnc(NC(=O)[C@H]3CCN(C#N)C3)s2)cc1
[5]
  Activity: Active
[6]
  Activity: Active
[7]
  fold change (FC): > 64
[8]
  fold change (FC): > 64
[9]
  fold change (FC): > 16
[10]
  fold change (FC): > 16

From ChEMBL document CHEMBL5107948, “Activity-based protein profiling reveals deubiquitinase and aldehyde dehydrogenase targets of a cyanopyrrolidine probe” (RSC Med Chem, 2021)
